GPR7 antagonist: antagonists of human GPR7 (neuropeptides B/W receptor 1); P48145; GPR7-expressing cells, fluorescence antagonist assay; inhibition, % at 4.4 µM; 1.1% of 290,000 active; AID 1861; in the data active means inhibition above about 16%, passing the limit was not always enough;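 further: cells stimulated with the agonist NPW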
PGE2 EP2 inh: blocks the human prostaglandin E2 receptor EP2 | P43116 | C6 glioma cells expressing human EP2, cAMP TR-FRET; cells stimulated with saturating PGE2 | inhibition, % at 25 µM | 0.52% of 260,000 active;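 active means percent inhibition above 40 after rounding to a whole number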;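 further: rat C6 glioma host cells with rolipram phosphodiesterase inhibitor present; the protocol text gives 20 µM as final concentration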
Target sequence (P43116 whole entry, looked up): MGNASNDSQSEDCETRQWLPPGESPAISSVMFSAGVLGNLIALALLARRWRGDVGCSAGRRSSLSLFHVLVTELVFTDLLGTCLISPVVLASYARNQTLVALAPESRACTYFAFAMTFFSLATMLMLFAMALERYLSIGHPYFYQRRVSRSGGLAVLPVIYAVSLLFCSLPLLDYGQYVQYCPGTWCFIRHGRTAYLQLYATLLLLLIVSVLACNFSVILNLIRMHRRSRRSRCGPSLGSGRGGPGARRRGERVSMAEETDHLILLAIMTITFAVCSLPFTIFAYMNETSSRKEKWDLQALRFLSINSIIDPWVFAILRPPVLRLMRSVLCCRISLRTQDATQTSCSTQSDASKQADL
OX1R antag-1: blocks the human orexin 1 receptor; OX1R-expressing cells, FRET antagonist read-out; 1.8% of 330,000 active; O43613; inhibition, % at 6.6 µM; in the data active means inhibition mostly above about 38%, no sharp cut-off; inactive means mostly below about 40%
CHO parental Ca: counter-screen for OX1R antagonists: effect in parental CHO cells | parental CHO-K1, ATP-induced calcium, Fluo-8 fluorescence | inhibition, % at 5.6 µM | 0.63% of 330,000 active;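 active means inhibition above that plate's mean sample inhibition plus 3 SD, cut at about 26% in these data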
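Assay system – parental CHO cells · Reagent – ATP stimulus · Detection – intracellular calcium via Fluo-8 no-wash fluorescent dye · Evaluation – percent inhibition of ATP-evoked calcium rise, normalized to controls · Controls – ATP wells versus no-ATP DMSO wells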
EP2 mod: modulates human prostaglandin E2 receptor EP2 signaling. P43116. EP2-expressing cells, cAMP HTRF FRET, PGE2 co-stimulation. induction, % at 25 µM. 0.83% of 260,000 active;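 active means compounds whose cAMP rise, as percent of the full-agonist control response, exceeds 60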;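 further: rat C6 glioma line stably carrying human EP2 under a CMV promoter; the protocol text gives 20 µM as final concentration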
OX1R antag-2: human HCRTR1 antagonism; CHO/OX1R cells, Fluo-8 calcium fluorescence, orexin A; inhibition, % at 5 µM; 0.43% of 330,000 active; AID 434989;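 active means inhibition above its plate's threshold, mean inhibition of all tested compounds on the plate plus 3 SD, cut at about 37% in these data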
Numbers stand for hits; n = inactive; x = not tested or not shown; + = active, no number. In the library only some 3.7% were active in any assay of this set; here they are far more common.

SMILES	GPR7 antagonist	PGE2 EP2 inh	OX1R antag-1	CHO parental Ca	EP2 mod	OX1R antag-2
Nc1cc(Cl)c(NC2=NCCN2)c(Cl)c1	x	n	x	x	n	x
CCCCCn1c(=NC(=O)c2ccco2)c(C(=O)OCC)cc2c(=O)n3ccccc3nc21	n	x	51	n	n	n
CC(=O)N(C)c1ccc(OCC(O)Cn2c(C)nc3ccccc32)cc1 (centres undefined)	n	n	n	n	n	n
Cc1cccc(C)c1NC(=S)N(Cc1ccccc1)Cc1cccs1	n	n	n	n	63	n
C[C@H](CCC(=O)O)[C@H]1CC[C@H]2[C@@H]3CC[C@@H]4C[C@H](O)CC[C@]4(C)[C@H]3CC[C@]12C	x	x	n	n	x	n
CCCCCCCCCCn1c2c(c(=N)c3c1CCC3)CCC2	77.4	n	n	n	n	48.1
O=C1c2ccc([N+](=O)[O-])cc2C(=O)N1CNc1ccccn1	n	n	61.3	n	n	n
O=C1C(=O)c2c(C(=O)c3ccccc3)coc2-c2ccccc21	n	45	53	n	n	n
O=S(=O)(c1ccc(SCCOc2ccc(F)cc2)nc1)N1CCCC1	x	x	n	n	x	n
CCn1c(=O)c2ccccc2n2c(SCC(=O)NCc3cccs3)nnc12	n	n	n	n	n	n
CC(CCc1nc2ccccc2s1)(c1ccc(O)cc1)c1ccc(O)cc1	x	100	x	x	n	x
O=C(CCc1nnc(Cc2cccc(C(F)(F)F)c2)o1)NCC(F)(F)F	n	n	n	n	n	n
Cc1ccnc(NC(=O)c2cccc(S(=O)(=O)N3CCCc4ccccc43)c2)c1	x	x	n	n	x	n
CCOC(=O)c1nn(-c2ccc(OC)cc2)c(=O)c(C#N)c1C	x	74	x	x	n	x
CCOC(=O)N1CCN(C(=S)NC2CCCC2)CC1	n	n	n	n	n	n
CCCC(=O)N1c2cc(C)ccc2-c2c(ssc2=S)C1(C)C	x	n	x	x	67	x
COc1ccc(-c2cc(C(=O)NCc3cccnc3)no2)cc1	18.0	n	n	n	n	n
CC(C(=O)Nc1ccccc1)N1CCN(C(=O)c2ccco2)CC1 (centres undefined)	x	x	n	n	x	n
CS/C(=C\[N+](=O)[O-])Nc1ccccc1	n	n	n	n	n	n
O=C(CSC1=NC(c2ccco2)CC(C(F)(F)F)N1)NCc1ccc(F)cc1 (centres undefined)	x	n	x	x	n	x
COc1cccc(Cn2cccc(NC(=O)Nc3ccc(C#N)cc3)c2=O)c1	n	n	n	47	n	52
CCOC(=O)C1(CCOc2ccccc2)CCN(S(=O)(=O)N(C)C)CC1	n	x	n	n	x	n
COc1ccc(-c2cn3cc(C(=O)NN)ccc3n2)cc1	n	n	n	54	n	57
CCOC(=O)COn1c(=O)c(-c2ccc(OC)cc2)[n+]([O-])c2ccccc21	n	x	46	n	x	n
C/C(=N\NC(=O)Cc1cccn1C)c1cccs1	n	n	n	n	n	n
SMILES	GPR7 antagonist	PGE2 EP2 inh	OX1R antag-1	CHO parental Ca	EP2 mod	OX1R antag-2
COC(=O)c1sc(-c2cccs2)cc1NC(=O)/C=C/C(=O)O	n	62.8	n	n	n	n
COc1cc(OC)cc(C(=O)NC(C(=O)NCc2ccccn2)C(C)C)c1 (centres undefined)	x	x	n	n	x	n
O=C(COc1ccc(F)cc1Cl)Nc1ccccc1C(=O)N1CCCCC1	x	x	n	98.9	x	n
Cc1ccc(SCc2ccc(C(=O)Nc3cccc([N+](=O)[O-])c3C)cc2)cc1	n	n	n	n	n	n
O=C(Nc1ccccc1C1CC1)c1cccs1	n	n	n	n	n	n
O=C(CCN1C(=O)c2ccc([N+](=O)[O-])cc2C1=O)Nc1cccc(O)c1	n	n	45.6	n	n	n
COc1ccc(S(=O)(=O)Nc2ccccc2C(=O)Nc2nc(-c3ccc(F)cc3)cs2)cc1OC	n	n	67	n	n	n
COc1cccc(/C=N/Nc2nnc(C)n2N)c1O	n	x	71	n	x	n
COc1cc(/C=N/NC(=O)CSc2cc(C)c(Br)cc2C)ccc1O	n	41	48	n	n	n
CCOC(=O)c1ccc(-c2ccc3[nH]c4ccccc4c(=O)c3c2)cc1F	n	x	n	n	x	n
CCCCN(C)C(=O)c1ccc2c(c1)N(CC)C(=O)c1ccccc1S2=O (centres undefined)	n	x	n	n	x	n
CCOC(=O)C1=NN(c2ccccc2)C(=O)C1	n	n	n	n	n	n

Screening data: PubChem BioAssay, several laboratories
